# Measurements reported in article PMC4502975 (Angewandte Chemie (International Ed. in English), 2014).
# Entries after “also recorded” stand apart in the source; their conditions may differ.
# Experiments:
# [1] = Buffer stability in AC assay buffer pH 4.5 by LC-MS; format: physicochemical
# human AC [2] = target: T1, human AC (Homo sapiens, UniProt Q13510); assay: Kinetic analysis of the AC reaction; format: biochemical; settings: mean of two independent experiments
# T1 sequence (Q13510 22-395): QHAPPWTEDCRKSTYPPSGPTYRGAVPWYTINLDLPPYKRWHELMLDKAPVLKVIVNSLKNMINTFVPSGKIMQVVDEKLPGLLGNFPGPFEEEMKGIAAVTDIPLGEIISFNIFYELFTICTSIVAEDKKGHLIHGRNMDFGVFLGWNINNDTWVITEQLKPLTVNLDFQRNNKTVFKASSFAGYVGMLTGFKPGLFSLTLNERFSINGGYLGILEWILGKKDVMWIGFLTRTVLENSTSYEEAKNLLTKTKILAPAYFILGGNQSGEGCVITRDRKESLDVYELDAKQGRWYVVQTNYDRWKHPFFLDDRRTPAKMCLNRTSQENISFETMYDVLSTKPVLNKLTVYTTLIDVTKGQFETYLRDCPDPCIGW
# In short: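 Kinetic analysis of the fluorescence-based AC reaction run with vehicle (1% DMSO) or test compound at 20 or 50 nm, n=6 each. Vmax given in relative fluorescence units; KM derived for each condition. Values are the mean of two independent experiments.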
# [3] = target: T2, purified recombinant human AC (Homo sapiens, UniProt Q13510); assay: LC-MS study of covalent adduct with AC; format: binding; settings: 1:10 protein:compound, 1 h, 37 °C, pH 4.5
# T2 sequence (Q13510 143-395 limits assumed): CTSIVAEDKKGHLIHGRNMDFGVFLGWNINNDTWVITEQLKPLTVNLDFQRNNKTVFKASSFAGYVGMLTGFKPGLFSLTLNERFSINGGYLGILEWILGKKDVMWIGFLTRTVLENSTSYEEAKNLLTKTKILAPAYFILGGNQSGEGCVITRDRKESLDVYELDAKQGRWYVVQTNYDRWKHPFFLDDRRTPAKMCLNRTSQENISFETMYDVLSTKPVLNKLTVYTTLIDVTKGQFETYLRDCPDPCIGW
# T2 sequence (Q13510 22-142 limits assumed): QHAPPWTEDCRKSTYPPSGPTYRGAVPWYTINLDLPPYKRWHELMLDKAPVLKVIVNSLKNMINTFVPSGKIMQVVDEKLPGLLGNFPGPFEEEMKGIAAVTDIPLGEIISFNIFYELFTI
# human AC [4] = target: T1, human AC; assay: Acid ceramidase; format: biochemical; settings: for IC50 [nM] ±S.E.M on human AC: means of at least three determinations
# [5] = Chemical stability in [D6]DMSO; format: physicochemical
# rat AC = settings: read-out: IC50 for rat AC; cited from earlier work
smiles,measurement,setting,value
"O=C(NCCCCc1ccccc1)n1c(=O)oc2ccccc21 [9 a, 2-oxo-N-(4-phenylbutyl)-1,3-benzoxazole-3-carboxamide]",half-life at 10 µM,[1],2.1 ± 0.05 h
same,Vmax,human AC [2]; 9 a 20 nM,7808 RFU
same,Vmax,human AC [2]; 9 a 50 nM,3889 RFU
same,"covalent binding to AC (LC-MS, tryptic peptide CTSIVAEDK)",[3],"covalently binds to the catalytic cysteine, Cys-143"
O=c1oc2ccccc2n1C(=S)NCCCCc1ccccc1 [9 b],IC50 [nM] ±S.E.M on human AC,human AC [4],not stable
same,chemical stability in [D6]DMSO,[5],limited chemical stability
CN(CCCCc1ccccc1)C(=O)n1c(=O)oc2ccccc21 [9 c],IC50 [nM] ±S.E.M on human AC,human AC [4],no inhibitory activity; also recorded: no inhibition
O=C(OCCCCc1ccccc1)n1c(=O)oc2ccccc21 [9 d],IC50 [nM] ±S.E.M on human AC,human AC [4],no inhibitory activity; also recorded: no inhibition
O=C(CCCCCc1ccccc1)n1c(=O)oc2ccccc21 [9 e],IC50 [nM] ±S.E.M on human AC,human AC [4],Loss of activity; also recorded: no inhibition
O=C(NCCCCc1ccccc1)n1c(=O)oc2cc(Br)ccc21 [16 a],potency relative to 9 a,human AC [4]; human AC,two-fold increase in potency
same,half-life at 10 µM,[1],4.9 ± 0.5 h
"CCCCCCNC(=O)n1cc(F)c(=O)[nH]c1=O [carmofur, 5-fluoro-N-hexyl-2,4-dioxo-pyrimidine-1-carboxamide]",IC50,rat AC,29 nM
O=c1[nH]c2ccc(-c3ccc(F)cc3)cc2o1 [compound 19],inhibition of AC in vitro,human AC [4]; at 10 μM,did not inhibit
